For one data set, the system named is KB 3-1. The data set is described as follows: Potentiation of colchicine-induced apoptosis in human KB-3-1 cells assessed as necrotic cells at 1 uM after 48 hrs by Annexin V-FITC/propidium iodide staining based FACS analysis (reference value: 4.9%). In kind it is functional. For orientation: In flow cytometry, cells or beads pass a laser one at a time.
Data set [1] has as its target T1, ATP-dependent translocase ABCB1 (Homo sapiens, UniProt P08183). The data set is described as follows: Inhibition of human ABCB1 transfected in HEK293 cells assessed as potentiation of doxorubicin-induced cytotoxicity by measuring doxorubicin resistance ratio at 500 nM after 72 hrs by CCK8 assay relative to parental HEK293 cells (reference value: 96). Type of data set: cell-based. The conditions noted are these: hek293, 72 h, 0.5 µM. (Tetrazolium assays rely on reduction of a dye to a coloured formazan, in cell work by metabolically active cells.)

Data set [2] concerns the target T1, ATP-dependent translocase ABCB1. The experiment in a line: Inhibition of ABCB1 in human NCI-ADR-RES cells assessed as potentiation of colchicine-induced cytotoxicity by measuring colchicine resistance ratio at 500 nM after 72 hrs by MTT assay relative to parental OVCAR8 cells (reference value: 59). In kind it is cell-based. Particulars: ovcar-8, 72 h, 0.5 µM. The procedure, abridged:
(§1)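 Cells were kept in drug-free DMEM with 10% FCS for 7 days before assay, then plated at 5000 cells/well for 24 h. Drug at various concentrations was added with a nontoxic fixed level of modulator for 72 h, and the read-out was MTT. IC50 came from fitted curves (≥3 experiments). RR = IC50 of the resistant line / IC50 of the parental line.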

The target is the same in data set [3]. The experiment in a line: Inhibition of ABCB1 in human KBV1 cells assessed as potentiation of vincristine-induced cytotoxicity by measuring vincristine resistance ratio at 200 nM after 72 hrs by MTT assay relative to parental KB-3-1 cells (reference value: 356). Type of data set: cell-based. Particulars: kbv1, 72 h, 0.2 µM. The method in brief: as §1
Data set [4] shares this target. The data set is described as follows: Inhibition of human ABCB1 transfected in HEK293 cells assessed as potentiation of doxorubicin-induced cytotoxicity by measuring doxorubicin resistance ratio at 200 nM after 72 hrs by CCK8 assay relative to parental HEK293 cells (reference value: 96). Type of data set: cell-based. The conditions noted are these: hek293, 72 h, 0.2 µM.

Data set [5] has the same target. The data set is described as follows: Inhibition of ABCB1 in human NCI-ADR-RES cells assessed as potentiation of doxorubicin-induced cytotoxicity by measuring doxorubicin resistance ratio at 100 nM after 72 hrs by MTT assay relative to parental OVCAR8 cells (reference value: 46). In kind it is cell-based. Particulars: ovcar-8, 72 h, 0.1 µM. The method in brief: as §1

Data set [6] has the same target. The data set is described as follows: Inhibition of ABCB1 in human KBV1 cells assessed as potentiation of vincristine-induced cytotoxicity by measuring vincristine resistance ratio at 50 nM after 72 hrs by MTT assay relative to parental KB-3-1 cells (reference value: 356). In kind it is cell-based. The conditions noted are these: kbv1, 72 h, 0.05 µM. The procedure, abridged: as §1

T1 sequence (P08183 whole entry): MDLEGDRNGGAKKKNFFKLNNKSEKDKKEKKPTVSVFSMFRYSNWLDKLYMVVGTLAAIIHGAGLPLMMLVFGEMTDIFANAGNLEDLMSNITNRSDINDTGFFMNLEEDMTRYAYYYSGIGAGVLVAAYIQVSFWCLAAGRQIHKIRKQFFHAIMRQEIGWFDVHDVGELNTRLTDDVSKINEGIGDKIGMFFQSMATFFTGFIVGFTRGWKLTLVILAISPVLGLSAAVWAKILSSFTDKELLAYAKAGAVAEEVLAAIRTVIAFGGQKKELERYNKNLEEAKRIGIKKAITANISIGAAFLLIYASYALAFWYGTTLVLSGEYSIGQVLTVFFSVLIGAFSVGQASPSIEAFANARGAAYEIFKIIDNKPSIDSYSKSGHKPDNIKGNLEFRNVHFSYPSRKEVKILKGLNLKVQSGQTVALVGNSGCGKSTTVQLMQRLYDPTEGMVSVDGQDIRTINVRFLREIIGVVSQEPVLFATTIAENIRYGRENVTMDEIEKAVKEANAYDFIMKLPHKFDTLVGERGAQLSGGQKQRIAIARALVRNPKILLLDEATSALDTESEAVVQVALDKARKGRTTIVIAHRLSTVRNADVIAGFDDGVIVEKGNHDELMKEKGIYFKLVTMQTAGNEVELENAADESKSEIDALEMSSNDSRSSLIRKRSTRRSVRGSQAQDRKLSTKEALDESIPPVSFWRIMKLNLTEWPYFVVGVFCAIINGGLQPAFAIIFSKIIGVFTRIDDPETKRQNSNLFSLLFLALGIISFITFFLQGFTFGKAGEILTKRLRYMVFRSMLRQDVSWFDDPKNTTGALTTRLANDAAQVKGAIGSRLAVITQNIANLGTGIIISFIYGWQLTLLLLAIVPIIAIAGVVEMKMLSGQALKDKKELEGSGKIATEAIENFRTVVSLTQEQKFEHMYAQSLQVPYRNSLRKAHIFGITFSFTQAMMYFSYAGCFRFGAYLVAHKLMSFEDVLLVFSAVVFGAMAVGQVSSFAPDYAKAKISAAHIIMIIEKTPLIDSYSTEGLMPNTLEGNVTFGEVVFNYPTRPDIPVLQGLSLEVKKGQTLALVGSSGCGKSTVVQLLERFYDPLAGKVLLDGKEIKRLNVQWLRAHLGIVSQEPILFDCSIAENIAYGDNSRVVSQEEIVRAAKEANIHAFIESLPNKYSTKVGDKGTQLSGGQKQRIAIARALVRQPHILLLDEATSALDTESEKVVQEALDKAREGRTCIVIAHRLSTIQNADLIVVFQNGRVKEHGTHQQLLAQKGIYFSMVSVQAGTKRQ

Regarding `COc1ccc2cc1Oc1ccc(cc1)C[C@H]1c3cc(c(OC)cc3CCN1C)Oc1c(OC)c(OC)c(OC)c3c1[C@H](C2)N(C)CC3` [HERNANDEZINE], the Activity in the data set on KB 3-1 worked out at 5.1%. Besides, the Ratio stood at 7 in data set [1]; 4 in data set [2]; 34 in data set [3]; 8 in data set [4]; 11 in data set [5]; 325 in data set [6].

Source of the values: ChEMBL document CHEMBL3867440, “Hernandezine, a Bisbenzylisoquinoline Alkaloid with Selective Inhibitory Activity against Multidrug-Resistance-Linked ATP-Binding Cassette Drug Transporter ABCB1” (J Nat Prod, 2016).
